From ChEMBL document CHEMBL1156036, “A class of novel N-(3S-1,2,3,4-tetrahydroisoquinoline-3-carbonyl)-L-amino acid derivatives: their synthesis, anti-thrombotic activity evaluation, and 3D QSAR analysis” (Eur J Med Chem, 2009)
Square brackets hold non-standard residues; d marks the D form. Peptide text beside a SMILES is read from it. Tic = O=C(O)[C@@H]1Cc2ccccc2CN1

What was measured:
Format in all cases: functional
Rattus norvegicus = test: Antithrombotic activity in Wistar rat assessed as reduction of wet thrombus weight at 5 umol/kg, iv after 15 mins
Method in brief: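 Male Wistar rats, 250-300 g, given agent dissolved in NS (kept on ice) intravenously; Aspirin 15 μmol/kg as reference, NS as vehicle. Pentobarbital sodium 80.0 mg/kg i.p. Arteriovenous shunt from right carotid artery to left jugular vein via polyethylene tube containing a thread; blood flowed 15 min; wet thrombus weighed, n = 12, mean ± SD.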

[1] = Antiplatelet aggregatory activity in pig […] assessed as inhibition of ADP-induced platelet aggregation; details: Sus scrofa
Method in brief: (§1)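 Pig blood spun 1000g 10 min for platelet-rich plasma, then 1500g 10 min for platelet-poor plasma; platelets adjusted to 2×10^8/ml with autologous PPP. Test agent in NS (final 100 to 0.001 μM) added to 0.5 ml plasma, then inducer in NS: PAF 0.1 μM, ADP 10 μM, AA 350 μM or thrombin 0.1 U/ml (final). Optical aggregometry, 37 °C, 5 min, six tubes.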

[2] = Antiplatelet aggregatory activity in pig […] assessed as inhibition of platelet-activating factor-induced platelet aggregation; details: Sus scrofa; method in brief: as §1
[3] = Antiplatelet aggregatory activity in pig […] assessed as inhibition of thrombin-induced platelet aggregation; details: Sus scrofa; method in brief: as §1
[4] = Antiplatelet aggregatory activity in pig […] assessed as inhibition of arachidonic acid-induced platelet aggregation; details: Sus scrofa; method in brief: as §1

C[C@H](N)C(=O)N1Cc2ccccc2C[C@H]1C(=O)O (H-Ala-[Tic]-OH)
Activity (Rattus norvegicus): 20.3 mg | IC50 [1]: 651 nM | IC50 [2]: 945 nM | IC50 [3]: 741 nM | IC50 [4]: 452 nM

N=C(N)NCCC[C@H](N)C(=O)N1Cc2ccccc2C[C@H]1C(=O)O (H-Arg-[Tic]-OH)
Activity (Rattus norvegicus): 20.06 mg | IC50 [1]: 210 nM | IC50 [2]: 517 nM | IC50 [3]: 565 nM | IC50 [4]: 298 nM

NC(=O)C[C@H](N)C(=O)N1Cc2ccccc2C[C@H]1C(=O)O (H-Asn-[Tic]-OH)
Activity (Rattus norvegicus): 22.66 mg | IC50 [1]: 534 nM | IC50 [2]: 360 nM | IC50 [3]: 495 nM | IC50 [4]: 430 nM

N[C@@H](CC(=O)O)C(=O)N1Cc2ccccc2C[C@H]1C(=O)O (H-Asp-[Tic]-OH)
Activity (Rattus norvegicus): 20.3 mg | IC50 [1]: 345 nM | IC50 [2]: 383 nM | IC50 [4]: 344 nM

NC(=O)CC[C@H](N)C(=O)N1Cc2ccccc2C[C@H]1C(=O)O (H-Gln-[Tic]-OH)
Activity (Rattus norvegicus): 21.3 mg | IC50 [1]: 302 nM | IC50 [2]: 392 nM | IC50 [3]: 555 nM | IC50 [4]: 407 nM

N[C@@H](CCC(=O)O)C(=O)N1Cc2ccccc2C[C@H]1C(=O)O (H-Glu-[Tic]-OH)
Activity (Rattus norvegicus): 20.87 mg | IC50 [1]: 494 nM | IC50 [2]: 544 nM | IC50 [3]: 589 nM | IC50 [4]: 369 nM

NCC(=O)N1Cc2ccccc2C[C@H]1C(=O)O (H-Gly-[Tic]-OH)
Activity (Rattus norvegicus): 21.17 mg | IC50 [1]: 365 nM | IC50 [2]: 875 nM | IC50 [3]: 761 nM | IC50 [4]: 440 nM

N[C@@H](Cc1c[nH]cn1)C(=O)N1Cc2ccccc2C[C@H]1C(=O)O (H-His-[Tic]-OH)
Activity (Rattus norvegicus): 21.78 mg | IC50 [1]: 324 nM | IC50 [2]: 670 nM | IC50 [3]: 684 nM | IC50 [4]: 351 nM

CC[C@H](C)[C@H](N)C(=O)N1Cc2ccccc2C[C@H]1C(=O)O (H-Ile-[Tic]-OH)
Activity (Rattus norvegicus): 21.14 mg | IC50 [1]: 315 nM | IC50 [2]: 831 nM | IC50 [3]: 674 nM | IC50 [4]: 238 nM

CC(C)C[C@H](N)C(=O)N1Cc2ccccc2C[C@H]1C(=O)O (H-Leu-[Tic]-OH)
Activity (Rattus norvegicus): 19.12 mg | IC50 [1]: 336 nM | IC50 [2]: 891 nM | IC50 [3]: 730 nM | IC50 [4]: 573 nM

NCCCC[C@H](N)C(=O)N1Cc2ccccc2C[C@H]1C(=O)O (H-Lys-[Tic]-OH)
Activity (Rattus norvegicus): 21.31 mg | IC50 [1]: 323 nM | IC50 [2]: 472 nM | IC50 [3]: 829 nM | IC50 [4]: 521 nM

CSCC[C@H](N)C(=O)N1Cc2ccccc2C[C@H]1C(=O)O (H-Met-[Tic]-OH)
Activity (Rattus norvegicus): 19.56 mg | IC50 [1]: 265 nM | IC50 [2]: 409 nM | IC50 [4]: 382 nM

N[C@@H](Cc1ccccc1)C(=O)N1Cc2ccccc2C[C@H]1C(=O)O (H-Phe-[Tic]-OH)
Activity (Rattus norvegicus): 22.23 mg | IC50 [1]: 370 nM | IC50 [3]: 851 nM | IC50 [4]: 666 nM

O=C(O)[C@@H]1Cc2ccccc2CN1C(=O)[C@@H]1CCCN1 (H-Pro-[Tic]-OH)
Activity (Rattus norvegicus): 21.09 mg | IC50 [1]: 373 nM | IC50 [3]: 590 nM | IC50 [4]: 526 nM

N[C@@H](CO)C(=O)N1Cc2ccccc2C[C@H]1C(=O)O (H-Ser-[Tic]-OH)
Activity (Rattus norvegicus): 18 mg | IC50 [1]: 103 nM | IC50 [2]: 267 nM | IC50 [3]: 498 nM | IC50 [4]: 572 nM

C[C@@H](O)[C@H](N)C(=O)N1Cc2ccccc2C[C@H]1C(=O)O (H-Thr-[Tic]-OH)
Activity (Rattus norvegicus): 20.73 mg | IC50 [1]: 240 nM | IC50 [2]: 404 nM | IC50 [3]: 879 nM | IC50 [4]: 215 nM

N[C@@H](Cc1ccc(O)cc1)C(=O)N1Cc2ccccc2C[C@H]1C(=O)O (H-Tyr-[Tic]-OH)
Activity (Rattus norvegicus): 20.92 mg | IC50 [2]: 668 nM | IC50 [3]: 736 nM | IC50 [4]: 535 nM

CC(C)[C@H](N)C(=O)N1Cc2ccccc2C[C@H]1C(=O)O (H-Val-[Tic]-OH)
Activity (Rattus norvegicus): 20.12 mg | IC50 [1]: 389 nM | IC50 [2]: 632 nM | IC50 [3]: 653 nM | IC50 [4]: 423 nM
